The results in this text go back to ChEMBL document CHEMBL1955792, “Potent norovirus inhibitors based on the acyclic sulfamide scaffold” (Bioorg Med Chem, 2012).

The test system of data set [1] is Norovirus. Kind of data set: Antiviral activity against Norovirus infected in HG23 cells assessed as inhibition of viral replication at 24 hrs by qRT-PCR analysis. Format: functional. The settings on record: read-out: ED50 (the source's name). The method in brief: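 Norwalk virus replicon-bearing HG23 cells were treated with compound, and NV genome levels were quantified by qRT-PCR at 24 h post-treatment. ED50 was derived from the reduction in genome levels. Values are the average of two independent experiments ± standard deviation.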
(In general: Real-time PCR tracks product formation cycle by cycle.)

For data set [2], the system named is Norovirus. In words: Inhibition of Norovirus 3C protease.
Data set [3] can be described thus: Therapeutic index, ratio of TD50 for human HG23 cells to ED50 for Norovirus infected in HG23 cells. Format: cell-based. The note with it: for Ratio TD50/ED50: hg23; for selectivity ratio: HG23 cells, read-out: Ratio TD50/ED50. The method in brief:
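TD50 in HG23 replicon cells was measured with a cell cytotoxicity assay kit after 48 h of treatment. […] The index is TD50 divided by ED50.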

A short description of data set [4]: Cytotoxicity against human HG23 cells at 48 hrs. It counts as cell-based. The settings on record: for CC50: hg23, 48 h, 48 h, read-out: TD50 (the source's name); for CC50 at 48 h: HG23 cells, read-out: TD50. The method in brief:
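Norwalk virus replicon-harboring HG23 cells were treated with compound for 48 h, then assayed with a commercial cell cytotoxicity kit. The median toxic dose (TD50) was calculated from this read-out. Values are the average of two independent experiments ± standard deviation.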

The source made the active and inactive calls. The rule behind the calls is not given here. Bounds are passed on as bounds.

Regarding `O=C(O)CCCCN1CCN(Cc2cccc(Oc3ccccc3)c2)S1(=O)=O`, the EC50 in the data set with Norovirus [1] (Norovirus, HG23, 24 h) is 6.1 µM. As for `CSCCC(NS(=O)(=O)NCc1cccc(Oc2ccccc2)c1)C(=O)NCCN1CCOCC1` (racemic; 7d), the inhibition entry in the data set with Norovirus [2] is “inactive”. As to `CN(CC(=O)NCCN1CCOCC1)S(=O)(=O)NCc1cccc(Oc2ccccc2)c1.Cl`, the “Ratio TD50/ED50” value in data set [3] amounted to 24. Further, the CC50 in data set [4] was 235 µM. In the data set with Norovirus [1], the EC50 came out at 10.1 µM. For `CC(NS(=O)(=O)NCc1cccc(Oc2ccccc2)c1)C(=O)NCCN1CCOCC1` (racemic; 6b) [listing 1 of 2 here], in the data set on Norovirus [2], the inhibition result was “inactive”. As to `O=C(O)C1CCN(C(=O)CNS(=O)(=O)NCc2cccc(Oc3ccccc3)c2)CC1`, the inhibition result with Norovirus [2] was “inactive”. Besides, in the data set with Norovirus [1] (Norovirus, HG23, 24 h), the EC50 is more than 10 µM.

Consider `CC(NS(=O)(=O)NCc1cccc(Oc2ccccc2)c1)C(=O)NCCN1CCOCC1` (racemic; 6b) [listing 2 of 2 here], for which the EC50 in the data set with Norovirus [1] (Norovirus, HG23, 24 h) is more than 10 µM. As to `CSCCC(NS(=O)(=O)NCc1cccc(Oc2ccccc2)c1)C(=O)NCCN1CCOCC1` (racemic; 6d) [listing 1 of 2 here], the inhibition entry in the data set with Norovirus [2] was “inactive”. Same read-out and setting: the result for `CC(NS(=O)(=O)NCc1cccc(Oc2ccccc2)c1)C(=O)NCCN1CCOCC1` (racemic; 7b) reads “inactive”; that for `CN(CC(=O)NCCN1CCOCC1)S(=O)(=O)NCc1cccc(Oc2ccccc2)c1` [listing 1 of 2 here], “inactive”. `O=C(CNS(=O)(=O)NCc1cccc(Oc2ccccc2)c1)NCCN1CCOCC1` [listing 1 of 3 here]: the selectivity ratio in data set [3] worked out at 65. Further, the CC50 in data set [4] is 330 µM. The EC50 in the data set with Norovirus [1] came out at 5.1 µM. As for `COC(=O)C1CCC(NC(=O)CNS(=O)(=O)NCc2cccc(Oc3ccccc3)c2)CC1` (configuration not stated), the inhibition entry with Norovirus [2] was “inactive”. Also, in data set [4], the CC50 at 48 h is 75 µM. Further, the EC50 in the data set with Norovirus [1] (Norovirus, HG23, 24 h) is more than 10 µM.

Consider `O=C(CNS(=O)(=O)NCc1cccc(Oc2ccccc2)c1)NCCN1CCOCC1` [listing 2 of 3 here], for which the inhibition result with Norovirus [2] was “inactive”. `O=C(CN(Cc1ccccc1)S(=O)(=O)NCc1cccc(Oc2ccccc2)c1)NCCN1CCOCC1` [listing 1 of 3 here]: the CC50 at 48 h in data set [4] worked out at 45 µM. Further, the EC50 with Norovirus [1] (Norovirus, HG23, 24 h) worked out at 3.8 µM. On to `CCCC(NS(=O)(=O)NCc1cccc(Oc2ccccc2)c1)C(=O)NCCN1CCOCC1` (racemic), for which, in the data set on Norovirus [2], the inhibition entry is “inactive”. Besides, the EC50 with Norovirus [1] (Norovirus, HG23, 24 h) is more than 10 µM. As to `Cl.O=C(CNS(=O)(=O)NCc1cccc(Oc2ccccc2)c1)N1CCN(Cc2ccccc2)CC1`, in data set [3], the “Ratio TD50/ED50” value is given as 21. Moreover, the CC50 in data set [4] was 120 µM. Besides, the EC50 in the data set with Norovirus [1] is 5.7 µM. For the compound `O=C(CN(Cc1ccccc1)S(=O)(=O)NCc1cccc(Oc2ccccc2)c1)NCCN1CCOCC1` [listing 2 of 3 here], the inhibition entry in the data set on Norovirus [2] is “inactive”. Take `O=C(CNS(=O)(=O)NCc1cccc(Oc2ccccc2)c1)N1CCN(Cc2ccccc2)CC1` [listing 1 of 2 here]: the inhibition entry in the data set with Norovirus [2] is “inactive”. As for `COC(=O)C1CCN(C(=O)CNS(=O)(=O)NCc2cccc(Oc3ccccc3)c2)CC1`, the inhibition entry in the data set with Norovirus [2] was “inactive”. The EC50 in the data set with Norovirus [1] (Norovirus, HG23, 24 h) was more than 10 µM. For `O=C(CNS(=O)(=O)NCc1cccc(Oc2ccccc2)c1)NCc1ccco1`, the inhibition result in the data set with Norovirus [2] was “inactive”. Further, the EC50 with Norovirus [1] (Norovirus, HG23, 24 h) was more than 10 µM.

Regarding `O=C(CNS(=O)(=O)NCc1cccc(Oc2ccccc2)c1)N1CCN(Cc2ccccc2)CC1` [listing 2 of 2 here], the selectivity ratio in data set [3] came to 26. Moreover, the CC50 at 48 h in data set [4] came to 145 µM. The EC50 with Norovirus [1] (Norovirus, HG23, 24 h) worked out at 5.5 µM.

For `O=C(CNS(=O)(=O)NCc1cccc(Oc2ccccc2)c1)NCc1ccccc1`, the inhibition result in the data set on Norovirus [2] was “inactive”. In data set [4], the CC50 at 48 h was found to be 47 µM. Moreover, the EC50 with Norovirus [1] (Norovirus, HG23, 24 h) is 8.1 µM.

Consider `O=C(CN(Cc1ccccc1)S(=O)(=O)NCc1cccc(Oc2ccccc2)c1)NCCN1CCOCC1` [listing 3 of 3 here], for which, in data set [4], the CC50 was determined as 55 µM. In addition, the EC50 in the data set with Norovirus [1] was determined as 3.9 µM. With `CSCCC(NS(=O)(=O)NCc1cccc(Oc2ccccc2)c1)C(=O)NCCN1CCOCC1.Cl` (racemic; 7d), the “Ratio TD50/ED50” value in data set [3] stood at 54. Further, the CC50 in data set [4] came out at 230 µM.

For the compound `COC(=O)CNS(=O)(=O)NCc1cccc(Oc2ccccc2)c1`, in the data set with Norovirus [2], the inhibition entry is “inactive”. Further, in the data set with Norovirus [1] (Norovirus, HG23, 24 h), the EC50 was more than 10 µM. Turning to `CCOC(=O)N1CCN(C(=O)CNS(=O)(=O)NCc2cccc(Oc3ccccc3)c2)CC1`, in the data set with Norovirus [2], the inhibition entry is “inactive”. Also, the CC50 at 48 h in data set [4] is 130 µM. Besides, the EC50 in the data set on Norovirus [1] (Norovirus, HG23, 24 h) was determined as 8.2 µM.

In the case of `O=C(CNS(=O)(=O)NCc1cccc(Oc2ccccc2)c1)NCCN1CCOCC1` [listing 3 of 3 here], the CC50 at 48 h in data set [4] was 165 µM. Further, in the data set on Norovirus [1] (Norovirus, HG23, 24 h), the EC50 turned out to be 8.5 µM. With `O=S1(=O)N(CCN2CCOCC2)CCN1Cc1cccc(Oc2ccccc2)c1`, the CC50 at 48 h in data set [4] worked out at 51 µM. Besides, the EC50 in the data set with Norovirus [1] (Norovirus, HG23, 24 h) came to 4.2 µM. As for `CN(CC(=O)NCCN1CCOCC1)S(=O)(=O)NCc1cccc(Oc2ccccc2)c1` [listing 2 of 2 here], the “Ratio TD50/ED50” value in data set [3] came out at 63. For the same compound, the CC50 at 48 h in data set [4] turned out to be 320 µM. For the same compound, in the data set with Norovirus [1] (Norovirus, HG23, 24 h), the EC50 was 5.2 µM. Consider `CSCCC(NS(=O)(=O)NCc1cccc(Oc2ccccc2)c1)C(=O)NCCN1CCOCC1` (racemic; 6d) [listing 2 of 2 here], for which, in data set [3], the selectivity ratio is more than 27. The CC50 at 48 h in data set [4] is 124 µM. For the same compound, the EC50 in the data set with Norovirus [1] (Norovirus, HG23, 24 h) came out at 4.5 µM. Regarding `O=C(CNS(=O)(=O)NCc1cccc(Oc2ccccc2)c1)NC1CCC(C(=O)O)CC1` (configuration not stated), the inhibition result in the data set with Norovirus [2] is “inactive”. Besides, in the data set with Norovirus [1] (Norovirus, HG23, 24 h), the EC50 is more than 10 µM. With `O=S1(=O)NCCN1Cc1cccc(Oc2ccccc2)c1`, the EC50 with Norovirus [1] (Norovirus, HG23, 24 h) was found to be 4.1 µM. Turning to `O=C(CNS(=O)(=O)NCc1cccc(Oc2ccccc2)c1)NCCc1ccccc1`, the inhibition result with Norovirus [2] is “inactive”. For the same compound, the EC50 in the data set on Norovirus [1] (Norovirus, HG23, 24 h) was more than 10 µM.
